{"source": "ChEMBL document CHEMBL4325837", "about": "“Discovery of novel NO-releasing celastrol derivatives with Hsp90 inhibition and cytotoxic activities” (Eur J Med Chem, 2018)", "key": {"HepG2": {"tested_on": "HepG2", "experiment": "Antiproliferative activity against human HepG2 cells after 48 hrs by MTT assay", "format": "functional, cell-based", "conditions": "HepG2, 48 h", "method_in_brief": "(§1)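 MTT assay. Cells were seeded at 5.0 × 10⁴ cells/ml in 100 μL per well and grown 24 h. They were then exposed to a range of concentrations for 48 h. MTT (5 mg/ml) was added for 4 h, the supernatant was removed and DMSO was added. OD was read at 570 nm. Assays were run in triplicate and IC50 is reported as mean ± SD, n = 3.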"}, "A549 [1]": {"tested_on": "A549", "experiment": "Cell cycle arrest in human A549 cells assessed as accumulation at G2 phase at 0.4 uM by after 24 hrs by RNase A/propidium iodide staining-based flow cytometric analysis (reference value: 24.84%)", "format": "functional"}, "A549 [2]": {"tested_on": "A549", "experiment": "Induction of apoptosis in human A549 cells assessed as late apoptotic cells at 0.6 uM after 48 hrs by Annexin V-FITC/propidium iodide staining-based flow cytometric analysis (reference value: 0.4%)", "format": "functional", "method_in_brief": "(§2)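 A549 cells (4 × 10⁵ per 6 cm dish) were grown 24 h, then treated for 48 h. Cells were harvested, washed twice with cold PBS and resuspended in 250 μL binding buffer with 2.5 μL PI and 2.5 μL Annexin V-FITC. After 15 min at room temperature in the dark, they were analysed by flow cytometry for early and late apoptotic fractions.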"}, "[3]": {"molecular_target": "T1, Heat shock protein HSP90 (Homo sapiens) (UniProt P07900+P08238)", "experiment": "Inhibition of HSP90 in human A549 cells assessed as decrease in CDK4 protein expression at 0.5 to 2.5 uM after 24 hrs by Western blot analysis", "format": "cell-based", "method_in_brief": "(§3)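 A549 cells (5 × 10⁵ per 6 cm dish) were grown 24 h, then treated for 24 h. Cells were lysed and the lysate spun at 10,000 g for 20 min at 4 °C. Protein was adjusted to 3 mg/ml by BCA and run on 10% SDS-PAGE. Blots were probed with monoclonal antibodies for Cdk4, Hsp90, p-Akt and Akt, with β-actin as internal control.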"}, "A549 [4]": {"tested_on": "A549", "experiment": "Induction of apoptosis in human A549 cells assessed as chromatin condensation at 0.3 to 1.2 uM after 48 hrs by Hoechst 33342 staining based fluorescent microscopic method", "format": "functional, cell-based", "method_in_brief": "(§4)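 A549 cells (4 × 10⁵ per 6 cm dish) were grown 24 h, then treated for 48 h. Cells were washed twice with PBS, stained with Hoechst 33342 (10 µg/ml) for 5 min at room temperature in the dark, and examined by fluorescence microscopy for chromatin condensation and nuclear fragmentation.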"}, "A549 [5]": {"tested_on": "A549", "experiment": "Induction of apoptosis in human A549 cells assessed as nuclear fragmentation at 0.3 to 1.2 uM after 48 hrs by Hoechst 33342 staining based fluorescent microscopic method", "format": "functional, cell-based", "method_in_brief": "as §4"}, "A549 [6]": {"tested_on": "A549", "experiment": "Induction of apoptosis in human A549 cells assessed as early apoptotic cells at 1.2 uM after 48 hrs by Annexin V-FITC/propidium iodide staining-based flow cytometric analysis (reference value: 0.5%)", "format": "functional"}, "A549 [7]": {"tested_on": "A549", "experiment": "Induction of apoptosis in human A549 cells assessed as early apoptotic cells at 0.3 uM after 48 hrs by Annexin V-FITC/propidium iodide staining-based flow cytometric analysis (reference value: 0.5%)", "format": "functional", "method_in_brief": "as §2"}, "[8]": {"experiment": "Drug metabolism in human A549 cells assessed as nitric oxide release at 4 uM measured up to 24 hrs", "format": "ADME, cell-based", "conditions": "a549, 24 h", "method_in_brief": "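A549 cells were seeded at 5.0 × 10⁴ cells/ml in 100 μL wells and grown 24 h at 37 °C. Hybrids were added at 4 μM for varying times, with 24 h used for the full set. NO was measured with a Nitrate/Nitrite assay kit against a standard curve, reading OD at 550 nm. Values are the mean of three independent experiments.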"}, "MCF7": {"tested_on": "MCF7", "experiment": "Antiproliferative activity against human MCF7 cells after 48 hrs by MTT assay", "format": "functional, cell-based", "conditions": "MCF7, 48 h", "method_in_brief": "as §1"}, "A549 [9]": {"tested_on": "A549", "experiment": "Cell cycle arrest in human A549 cells assessed as accumulation at G2 phase at 0.8 uM by after 24 hrs by RNase A/propidium iodide staining-based flow cytometric analysis (reference value: 24.84%)", "format": "functional"}, "A549 [10]": {"tested_on": "A549", "experiment": "Induction of apoptosis in human A549 cells assessed as necrotic cells at 1.2 uM after 48 hrs by Annexin V-FITC/propidium iodide staining-based flow cytometric analysis (reference value: 0.6%)", "format": "functional"}, "A549 [11]": {"tested_on": "A549", "experiment": "Induction of apoptosis in human A549 cells assessed as early apoptotic cells at 0.6 uM after 48 hrs by Annexin V-FITC/propidium iodide staining-based flow cytometric analysis (reference value: 0.5%)", "format": "functional", "method_in_brief": "as §2"}, "A549 [12]": {"tested_on": "A549", "experiment": "Induction of apoptosis in human A549 cells assessed as necrotic cells at 0.3 uM after 48 hrs by Annexin V-FITC/propidium iodide staining-based flow cytometric analysis (reference value: 0.6%)", "format": "functional", "method_in_brief": "as §2"}, "A549 [13]": {"tested_on": "A549", "experiment": "Cell cycle arrest in human A549 cells assessed as accumulation at G2 phase at 0.2 uM by after 24 hrs by RNase A/propidium iodide staining-based flow cytometric analysis (reference value: 24.84%)", "format": "functional"}, "A549 [14]": {"tested_on": "A549", "experiment": "Induction of apoptosis in human A549 cells assessed as necrotic cells at 0.6 uM after 48 hrs by Annexin V-FITC/propidium iodide staining-based flow cytometric analysis (reference value: 0.6%)", "format": "functional", "method_in_brief": "as §2"}, "A549 [15]": {"tested_on": "A549", "experiment": "Cell cycle arrest in human A549 cells assessed as accumulation at G1 phase at 0.2 uM by after 24 hrs by RNase A/propidium iodide staining-based flow cytometric analysis (reference value: 46.97%)", "format": "functional"}, "A549 [16]": {"tested_on": "A549", "experiment": "Induction of apoptosis in human A549 cells assessed as viable cells at 0.6 uM after 48 hrs by Annexin V-FITC/propidium iodide staining-based flow cytometric analysis (reference value: 98.5%)", "format": "functional", "conditions": "A549, 48 h, read-out: Activity", "method_in_brief": "as §2"}, "A549 [17]": {"tested_on": "A549", "experiment": "Cell cycle arrest in human A549 cells assessed as accumulation at G1 phase at 0.4 uM by after 24 hrs by RNase A/propidium iodide staining-based flow cytometric analysis (reference value: 46.97%)", "format": "functional"}, "HOS": {"tested_on": "HOS", "experiment": "Antiproliferative activity against human HOS cells after 48 hrs by MTT assay", "format": "functional, cell-based", "method_in_brief": "as §1"}, "A549 [18]": {"tested_on": "A549", "experiment": "Induction of apoptosis in human A549 cells assessed as viable cells at 0.3 uM after 48 hrs by Annexin V-FITC/propidium iodide staining-based flow cytometric analysis (reference value: 98.5%)", "format": "functional", "conditions": "A549, 48 h, read-out: Activity", "method_in_brief": "as §2"}, "A549 [19]": {"tested_on": "A549", "experiment": "Antiproliferative activity against human A549 cells after 48 hrs by MTT assay", "format": "functional, cell-based", "conditions": "A549, 48 h", "method_in_brief": "as §1"}, "A549 [20]": {"tested_on": "A549", "experiment": "Induction of apoptosis in human A549 cells after 48 hrs by Annexin V-FITC/propidium iodide staining-based flow cytometric analysis", "format": "functional, cell-based", "method_in_brief": "as §2"}, "[21]": {"molecular_target": "T1, Heat shock protein HSP90 (Homo sapiens)", "experiment": "Inhibition of HSP90 in human A549 cells at 0.5 to 2.5 uM after 24 hrs by Western blot analysis", "format": "cell-based", "method_in_brief": "as §3"}, "A549 [22]": {"tested_on": "A549", "experiment": "Induction of apoptosis in human A549 cells assessed as late apoptotic cells at 0.3 uM after 48 hrs by Annexin V-FITC/propidium iodide staining-based flow cytometric analysis (reference value: 0.4%)", "format": "functional", "method_in_brief": "as §2"}, "A549 [23]": {"tested_on": "A549", "experiment": "Induction of apoptosis in human A549 cells assessed as late apoptotic cells at 1.2 uM after 48 hrs by Annexin V-FITC/propidium iodide staining-based flow cytometric analysis (reference value: 0.4%)", "format": "functional"}, "A549 [24]": {"tested_on": "A549", "experiment": "Induction of apoptosis in human A549 cells assessed as viable cells at 1.2 uM after 48 hrs by Annexin V-FITC/propidium iodide staining-based flow cytometric analysis (reference value: 98.5%)", "format": "functional", "conditions": "A549, 48 h, read-out: Activity"}, "[25]": {"molecular_target": "T1, Heat shock protein HSP90 (Homo sapiens)", "experiment": "Inhibition of HSP90 in human A549 cells assessed as decrease in Akt phosphorylation at 0.5 to 2.5 uM after 24 hrs by Western blot analysis", "format": "cell-based", "method_in_brief": "as §3"}, "A549 [26]": {"tested_on": "A549", "experiment": "Cell cycle arrest in human A549 cells assessed as accumulation at S phase at 0.8 uM by after 24 hrs by RNase A/propidium iodide staining-based flow cytometric analysis (reference value: 28.11%)", "format": "functional"}, "A549 [27]": {"tested_on": "A549", "experiment": "Cell cycle arrest in human A549 cells assessed as accumulation at S phase at 0.4 uM by after 24 hrs by RNase A/propidium iodide staining-based flow cytometric analysis (reference value: 28.11%)", "format": "functional"}, "A549 [28]": {"tested_on": "A549", "experiment": "Cell cycle arrest in human A549 cells assessed as accumulation at G1 phase at 0.8 uM by after 24 hrs by RNase A/propidium iodide staining-based flow cytometric analysis (reference value: 46.97%)", "format": "functional"}, "A549 [29]": {"tested_on": "A549", "experiment": "Cell cycle arrest in human A549 cells assessed as accumulation at S phase at 0.2 uM by after 24 hrs by RNase A/propidium iodide staining-based flow cytometric analysis (reference value: 28.11%)", "format": "functional"}}, "note": "Activity calls are given as the source filed them. No cut-off for these calls is given here.", "data": [{"smiles": "CC1=C(O)C(=O)C=C2C1=CC=C1[C@@]2(C)CC[C@@]2(C)[C@@H]3C[C@](C)(C(=O)NCCCOc4no[n+]([O-])c4S(=O)(=O)c4ccccc4)CC[C@]3(C)CC[C@]12C", "values": [{"measurement": "IC50", "setting": "HepG2", "value": 1410, "unit": "nM"}, {"measurement": "Activity", "setting": "A549 [1]", "value": 18.38, "unit": "%"}, {"measurement": "Activity", "setting": "A549 [2]", "value": 20, "unit": "%"}, {"measurement": "inhibition", "setting": "[3]", "value": "Active"}, {"measurement": "Activity", "setting": "A549 [4]", "value": "Active"}, {"measurement": "Activity", "setting": "A549 [5]", "value": "Active"}, {"measurement": "Activity", "setting": "A549 [6]", "value": 12.9, "unit": "%"}, {"measurement": "Activity", "setting": "A549 [7]", "value": 3.1, "unit": "%"}, {"measurement": "Drug metabolism", "setting": "[8]", "value": "Metabolite_Detected"}, {"measurement": "IC50", "setting": "MCF7", "value": 780, "unit": "nM"}, {"measurement": "Activity", "setting": "A549 [9]", "value": 16.59, "unit": "%"}, {"measurement": "Activity", "setting": "A549 [10]", "value": 9.8, "unit": "%"}, {"measurement": "Activity", "setting": "A549 [11]", "value": 9.9, "unit": "%"}, {"measurement": "Activity", "setting": "A549 [12]", "value": 1.7, "unit": "%"}, {"measurement": "Activity", "setting": "A549 [13]", "value": 21.12, "unit": "%"}, {"measurement": "Activity", "setting": "A549 [14]", "value": 5.3, "unit": "%"}, {"measurement": "Activity", "setting": "A549 [15]", "value": 52.05, "unit": "%"}, {"measurement": "viability at 0.6 µM", "setting": "A549 [16]", "value": 64.8, "unit": "%"}, {"measurement": "Activity", "setting": "A549 [17]", "value": 56.36, "unit": "%"}, {"measurement": "IC50", "setting": "HOS", "value": 510, "unit": "nM"}, {"measurement": "viability at 0.3 µM", "setting": "A549 [18]", "value": 88.8, "unit": "%"}, {"measurement": "IC50", "setting": "A549 [19]", "value": "430 to 480", "unit": "nM"}, {"measurement": "Activity", "setting": "A549 [20]", "value": "Dose-dependent effect"}, {"measurement": "inhibition", "setting": "[21]", "value": "inactive"}, {"measurement": "Activity", "setting": "A549 [22]", "value": 6.4, "unit": "%"}, {"measurement": "Activity", "setting": "A549 [23]", "value": 31, "unit": "%"}, {"measurement": "viability at 1.2 µM", "setting": "A549 [24]", "value": 46.3, "unit": "%"}, {"measurement": "inhibition", "setting": "[25]", "value": "Active"}, {"measurement": "Activity", "setting": "A549 [26]", "value": 25.48, "unit": "%"}, {"measurement": "Activity", "setting": "A549 [27]", "value": 25.12, "unit": "%"}, {"measurement": "Activity", "setting": "A549 [28]", "value": 61.12, "unit": "%"}, {"measurement": "Activity", "setting": "A549 [29]", "value": 27.71, "unit": "%"}]}]}
